Assay [1] in a line: Inhibition of RTK/PI3K/AKT/mTOR signaling in human U87 cells assessed as up regulation of solute carrier family 11 member 2 gene expression at cytotoxic IC50 measured after 48 hrs relative to control. In kind it is cell-based. The following applies: U-87MG ATCC.
In a further assay the test system is U-87 MG. The assay can be described thus: Induction of DNA damage in human U87 cells assessed as change in RPS27L gene expression at cytotoxic IC50 measured after 48 hrs […] relative to control. The format is functional, U-87MG ATCC. In a few lines: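 U87 expression profiling. Cells incubated 48hrs at 37°C, 5% CO₂ with the IC₅₀ concentration, alongside a cisplatin and an untreated control, in triplicate. RNA was isolated by one common protocol and profiled. DEGs were called with DESeq2 (q < 0.05, fold change > 1.5) and expressed as fold change versus untreated.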

Consider `CC(=O)C(=NNc1ccccc1C#N)C(C)=O`, for which the log2FC in assay [1] was found to be 1.18. Besides, in the assay with U-87 MG, the “fold change (FC)” value is recorded as 2.121.
